Laboratory results: ChEMBL document CHEMBL1125736, “N-[(omega-amino-1-hydroxyalkyl)phenyl]methanesulfonamide derivatives with class III antiarrhythmic activity” (1991)

Key:
Canis familiaris [1] = test: Conduction time for ventricular refractory period of the second premature stimulus was tested in dogs at a dose of 10 mg/kg through intravenous administration. (baseline value- 123+/-4); format: functional, Canis lupus familiaris, Cardiac ventricle
Oryctolagus cuniculus [2] = species: Oryctolagus cuniculus; test: Tested for rate automaticity measured in beats per minute from unpaced right atria of rabbit heart.; format: functional
Method in brief: (§1)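 Isolated rabbit heart tissues, all from one heart, each its own baseline; 2 h equilibration, perfusate changed every 15 min, basal stimulation 2 Hz between measurements. Exposed to 10^-7, 10^-6 and 10^-5 M drug, 15 min each; values reported at 10^-5 M as percent change from baseline. Drug solutions prepared daily in glass-distilled water. Force and rate recorded on polygraph.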

Canis familiaris [3] = test: Compound was tested in vivo in dogs at a dose of 0.1 mg/kg through intravenous route and time at which conduction block at the atrioventricular node prevented atrial pacing was recorded.(Base line value-0); format: functional, Canis lupus familiaris
Method in brief: (§2)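 Dogs with myocardial infarction were studied 3-9 days after infarction. They were reanesthetized with pentobarbital, ventilated, and electrodes were placed via thoracotomy; blood gases were monitored. Control ERPs and reproducible inducibility were set by programmed electrical stimulation, then cumulative iv doses were given. Agents were in glass-distilled water or NaOH-neutralized saline (pH 6.7-7.0). Animals were counted per category: NI, nonsustained, sustained, VF, or AV block preventing atrial pacing.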

Canis familiaris [4] = test: Compound was tested in vivo in dogs at a dose of 0.3 mg/kg through intravenous route and time at which conduction block at the atrioventricular node prevented atrial pacing was recorded.(Base line value-0); format: functional, Canis lupus familiaris; method in brief: as §2
Canis familiaris [5] = test: Compound was tested in vivo in dogs at a dose of 1.0 mg/kg through intravenous route and time at which sustained ventricular arrhythmias were induced was recorded.(Base line value-2); format: functional, Canis lupus familiaris, Cardiac ventricle; method in brief: as §2
Oryctolagus cuniculus [6] = species: Oryctolagus cuniculus; test: Tested for force of contraction measured in mg at a pacing rate of 2 Hz in vitro with rabbit heart tissue preparations.; format: functional; method in brief: as §1
Oryctolagus cuniculus [7] = species: Oryctolagus cuniculus; test: Tested for conduction time measured at a pacing rate of 1 Hz in vitro with rabbit heart tissue preparations.; format: functional; method in brief: as §1
Canis familiaris [8] = test: Conduction time for ventricular refractory period of the first premature stimulus was tested in dogs at a dose of 10.0 mg/kg through intravenous administration. (baseline value- 137+/-4); format: functional, Canis lupus familiaris, Cardiac ventricle
Canis familiaris [9] = test: Conduction time from the His bundle to the onset of ventricular depolarizations was tested in dogs at a dose of 1.0 mg/kg through intravenous administration. (baseline value- 17+/-1 ); format: functional, Canis lupus familiaris, Cardiac ventricle
Canis familiaris [10] = test: Compound was tested in vivo in dogs at a dose of 10.0 mg/kg through intravenous route and time at which conduction block at the atrioventricular node prevented atrial pacing was recorded.(Base line value-0); format: functional, Canis lupus familiaris; method in brief: as §2
Canis familiaris [11] = test: Conduction time for ventricular refractory period of the second premature stimulus was tested in dogs at a dose of 3.0 mg/kg through intravenous administration. (baseline value- 123+/-4); format: functional, Canis lupus familiaris, Cardiac ventricle
Canis familiaris [12] = test: Compound was tested in vivo in dogs at a dose of 1.0 mg/kg through intravenous route and time at which nonsustained ventricular arrhythmias were induced was recorded.(Base line value-0); format: functional, Canis lupus familiaris, Cardiac ventricle; method in brief: as §2
Canis familiaris [13] = test: Compound was tested in vivo in dogs at a dose of 3.0 mg/kg through intravenous route and time at which sustained ventricular arrhythmias were induced was recorded.(Base line value-2); format: functional, Canis lupus familiaris, Cardiac ventricle; method in brief: as §2
Canis familiaris [14] = test: Compound was tested in vivo in dogs at a dose of 3.0 mg/kg through intravenous route and time at which nonsustained ventricular arrhythmias were induced was recorded.(Base line value-1); format: functional, Canis lupus familiaris, Cardiac ventricle; settings: in the assay text read “Base line value-0” for “Base line value-1”; method in brief: as §2
Canis familiaris [15] = test: Conduction time from the His bundle to the onset of ventricular depolarizations was tested in dogs at a dose of 10.0 mg/kg through intravenous administration. (baseline value- 17+/-1 ); format: functional, Canis lupus familiaris, Cardiac ventricle
Canis familiaris [16] = test: Compound was tested in vivo in dogs at a dose of 1.0 mg/kg through intravenous route and time at which ventricular fibrillation was induced was recorded.(Base line value-3); format: functional, Canis lupus familiaris, Cardiac ventricle; method in brief: as §2
Canis familiaris [17] = test: Conduction time from the atrium to His bundle was tested in dogs at a dose of 3.0 mg/kg through intravenous administration. (baseline value 73+/-3 ); format: functional, Canis lupus familiaris
Canis familiaris [18] = test: Conduction time from Q wave to T wave of lead II electrocardiogram was tested in dogs at a dose of 1.0 mg/kg through intravenous administration. (baseline value- 352+/-7); format: functional, Canis lupus familiaris
Canis familiaris [19] = test: Conduction time for ventricular refractory period of the second premature stimulus was tested in dogs at a dose of 1.0 mg/kg through intravenous administration. (baseline value- 123+/-4); format: functional, Canis lupus familiaris, Cardiac ventricle
Canis familiaris [20] = test: Conduction time from the atrium to His bundle was tested in dogs at a dose of 1.0 mg/kg through intravenous administration. (baseline value- 73+/-3 ); format: functional, Canis lupus familiaris
Canis familiaris [21] = test: Compound was tested in vivo in dogs at a dose of 3.0 mg/kg through intravenous route and number of animals in which ventricular arrhythmias were not inducible was recorded.(Base line value-5)
Canis familiaris [22] = test: Conduction time for ventricular refractory period of the first premature stimulus was tested in dogs at a dose of 1.0 mg/kg through intravenous administration. (baseline value- 137+/-4); format: functional, Canis lupus familiaris, Cardiac ventricle
Canis familiaris [23] = test: Conduction time for ventricular refractory period of the first premature stimulus was tested in dogs at a dose of 3.0 mg/kg through intravenous administration. (baseline value- 137+/-4); format: functional, Canis lupus familiaris, Cardiac ventricle
Canis familiaris [24] = test: Conduction time from the atrium to His bundle was tested in dogs at a dose of 10.0 mg/kg through intravenous administration. (baseline value- 73+/-3 ); format: functional, Canis lupus familiaris
Canis familiaris [25] = test: Compound was tested in vivo in dogs at a dose of 10.0 mg/kg through intravenous route and time at which sustained ventricular arrhythmias were induced was recorded.(Base line value-2); format: functional, Canis lupus familiaris, Cardiac ventricle; method in brief: as §2
Canis familiaris [26] = test: Conduction time from Q wave to T wave of lead II electrocardiogram was tested in dogs at a dose of 3.0 mg/kg through intravenous administration. (baseline value- 352+/-7); format: functional, Canis lupus familiaris
Canis familiaris [27] = test: Compound was tested in vivo in dogs at a dose of 3.0 mg/kg through intravenous route and time at which conduction block at the atrioventricular node prevented atrial pacing was recorded.(Base line value-0); format: functional, Canis lupus familiaris; method in brief: as §2
Canis familiaris [28] = test: Compound was tested in vivo in dogs at a dose of 10 mg/kg through intravenous route and time at which ventricular arrhythmias were not indicible was recorded.(Base line value-5); format: functional, Canis lupus familiaris, Cardiac ventricle; method in brief: as §2
Oryctolagus cuniculus [29] = species: Oryctolagus cuniculus; test: Tested for effective refractory period measured at a pacing rate of 1 Hz in vitro with rabbit heart tissue preparations.; format: functional; method in brief: as §1
Canis familiaris [30] = test: Compound was tested in vivo in dogs at a dose of 10.0 mg/kg through intravenous route and time at which ventricular fibrillation was induced was recorded.(Base line value-6); format: functional, Canis lupus familiaris, Cardiac ventricle; settings: in the assay text read “Base line value-3” for “Base line value-6”; method in brief: as §2
Oryctolagus cuniculus [31] = species: Oryctolagus cuniculus; test: Tested for effective refractory period measured at a pacing rate of 3 Hz in vitro with rabbit heart tissue preparations.; format: functional; set-up: unit: %; method in brief: as §1
Canis familiaris [32] = test: Compound was tested in vivo in dogs at a dose of 3.0 mg/kg through intravenous route and time at which ventricular fibrillation was induced was recorded.(Base line value-6); format: functional, Canis lupus familiaris, Cardiac ventricle; settings: in the assay text read “Base line value-3” for “Base line value-6”; method in brief: as §2
Canis familiaris [33] = test: Conduction time from Q wave to T wave of lead II electrocardiogram was tested in dogs at a dose of 10 mg/kg through intravenous administration. (baseline value- 352+/-7); format: functional, Canis lupus familiaris
Canis familiaris [34] = test: Conduction time from the His bundle to the onset of ventricular depolarizations was tested in dogs at a dose of 3.0 mg/kg through intravenous administration. (baseline value- 17+/-1 ); format: functional, Canis lupus familiaris, Cardiac ventricle
Canis familiaris [35] = test: Compound was tested in vivo in dogs at a dose of 1.0 mg/kg through intravenous route and time at which conduction block at the atrioventricular node prevented atrial pacing was recorded.(Base line value-0); format: functional, Canis lupus familiaris; method in brief: as §2
Canis familiaris [36] = test: Compound was tested in vivo in dogs at a dose of 10.0 mg/kg through intravenous route and time at which nonsustained ventricular arrhythmias were induced was recorded.(Base line value-1); format: functional, Canis lupus familiaris, Cardiac ventricle; method in brief: as §2
Canis familiaris [37] = test: Compound was tested in vivo in dogs at a dose of 1.0 mg/kg through intravenous route and time at which ventricular arrhythmias were not indicible was recorded.(Base line value-5); format: functional, Canis lupus familiaris, Cardiac ventricle; method in brief: as §2

Structure (SMILES): CC(C)NCC(O)c1ccc(NS(C)(=O)=O)cc1.Cl (configuration not stated) [SOTALOL HYDROCHLORIDE]
- Time (Canis familiaris [1]): 141 ms
- Rate (Oryctolagus cuniculus [2]): -10
- Time (Canis familiaris [3]): 0 animals
- Time (Canis familiaris [4]): 0 animals
- Time (Canis familiaris [5]): 2 animals
- FOC (Oryctolagus cuniculus [6]): 6
- CT1 (Oryctolagus cuniculus [7]): -11.7
- Time (Canis familiaris [8]): 157 ms
- Time (Canis familiaris [9]): 40 ms
- Time (Canis familiaris [10]): 4 animals
- Time (Canis familiaris [11]): 138 ms
- Time (Canis familiaris [12]): 0 animals
- Time (Canis familiaris [13]): 1 animals
- Time (Canis familiaris [14]): 2 animals
- Time (Canis familiaris [15]): 42 ms
- Time (Canis familiaris [16]): 0 animals
- Time (Canis familiaris [17]): 90 ms
- Time (Canis familiaris [18]): 197 ms
- Time (Canis familiaris [19]): 126 ms
- Time (Canis familiaris [20]): 77 ms
- Number of animals not inducible (Canis familiaris [21]): 7 animals
- Time (Canis familiaris [22]): 145 ms
- Time (Canis familiaris [23]): 152 ms
- Time (Canis familiaris [24]): 107 ms
- Time (Canis familiaris [25]): 0 animals
- Time (Canis familiaris [26]): 197 ms
- Time (Canis familiaris [27]): 0 animals
- Time (Canis familiaris [28]): 5 animals
- ERP1 (Oryctolagus cuniculus [29]): 7.3
- Time (Canis familiaris [30]): 0 animals
- ERP3 (Oryctolagus cuniculus [31]): 4.9
- Time (Canis familiaris [32]): 0 animals
- Time (Canis familiaris [33]): 181 ms
- Time (Canis familiaris [34]): 39 ms
- Time (Canis familiaris [35]): 0 animals
- Time (Canis familiaris [36]): 1 animals
- Time (Canis familiaris [37]): 8 animals
